Assay [1] can be described thus: (§1) Percentage of control cell growth was calculated at 100 uM nucleosides after 4 days. The format is functional, Homo sapiens. An outline of the steps:
(§2)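 Human sternal marrow D-98 cells or mouse connective tissue L cells exposed to 100 μM nucleoside for 4 days. Growth expressed as % of untreated control, which underwent at least three doublings.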

Assay [2] deals with L cells. Described as §1. Format: functional, Mus musculus, L929. The essentials:
as §2

For assay [3], the system named is MT4. The experiment in a line: Anti-Human immunodeficiency virus activity against MT-4 cells. Format: functional, cell-based. An outline of the steps: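 MT4 cells infected with HTLV-IIIB at 100-fold TCID50 (100-fold the virus stock concentration giving 50% growth inhibition), compound present for 5 days. IC50 from cell growth protection. Each compound run in triplicate at least five times.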

Assay [4] can be described thus: Percentage of D98 cell growth at 100 uM nucleosides after 4 days. The format is functional, Homo sapiens. An outline of the steps: as §2
Assay [5] deals with MT4. The experiment in a line: Percentage of MT-4 cell growth was calculated at 100 uM nucleosides after 5 days. Format: functional, Homo sapiens. An outline of the steps:
(§3)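 MT4 cells exposed to 100 μM nucleoside for 5 days, growth given as % of untreated control, which underwent at least three doublings.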

In assay [6] the test system is L cells. As to the kind of experiment: Percentage of L cell growth at 100 uM nucleosides after 4 days. Format: functional, Mus musculus, L929. The essentials: as §2
Assay [7] concerns MT4. The experiment in a line: Effect of Coformycin on the Anti-HIV activity in MT-4 cells. The format is functional, cell-based. The settings on record: Homo sapiens. An outline of the steps:
(§4)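 Anti-HIV-1 assay in MT4 cells infected with 100-fold TCID50 HTLV-IIIB over 5 days, run with EHNA or coformycin at 0.1 or 1.0 μM to block deaminase; control wells received PBS in their place. IC50 determined; triplicates, at least five runs.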

The subject of assay [8] is MT4. The experiment in a line: Effect of Erythro-9-(2-Hydroxy-3-nonyl) adenine (EHNA) on the Anti-HIV activity in MT-4 cells. Format: functional, cell-based, Homo sapiens. An outline of the steps: as §4
The subject of assay [9] is MT4. As to the kind of experiment: Effect of Phosphate buffered saline on the Anti-HIV activity in MT-4 cells. Format: functional, cell-based. The settings on record: Homo sapiens. The essentials:
as §4

The test system of assay [10] is MT4. As to the kind of experiment: Percentage of control cell growth was calculated at 100 uM nucleosides after 5 days. Format: functional, Homo sapiens. The essentials: as §3
Assay [11] relates to MT4. As to the kind of experiment: Effect of Coformycin on the Anti-HIV activity in MT-4 cells at 0.10 uM. Format: functional, cell-based. The settings on record: Homo sapiens. The essentials: as §4
Assay [12] has as its system MT4. The experiment in a line: Effect of Coformycin on the Anti-HIV activity in MT-4 cells at 1.0 uM. Format: functional, cell-based. To be noted: Homo sapiens. The essentials:
as §4

In assay [13] the test system is MT4. As to the kind of experiment: Effect of Erythro-9-(2-Hydroxy-3-nonyl) adenine (EHNA) on the Anti-HIV activity in MT-4 cells at 0.10 uM. The settings on record: Homo sapiens. Format: functional, cell-based. An outline of the steps: as §4
The subject of assay [14] is MT4. As to the kind of experiment: Effect of Erythro-9-(2-Hydroxy-3-nonyl) adenine (EHNA) on the Anti-HIV activity in MT-4 cells at 1.0 uM. Format: functional, cell-based. To be noted: Homo sapiens. An outline of the steps:
as §4

Results on 22 compounds are retold here after ChEMBL document CHEMBL1126587, “Novel 6-alkoxypurine 2',3'-dideoxynucleosides as inhibitors of the cytopathic effect of the human immunodeficiency virus” (J Med Chem, 1993).

“And” between values parts separate entries of the source, which are not always exact repeats. Identical values can stand only once.

`CCCCCCCOc1ncnc2c1ncn2C1CCC(CO)O1` (stereo not given): the results for the Control (in assay [1]; in the assay on L cells [2]) were 47% and 34%, respectively. Moreover, the concentration for half-maximal inhibition (IC50) with MT4 [3] turned out to be 25 µM.

Regarding `C=CCOc1ncnc2c1ncn2C1CCC(CO)O1` (stereo not given), the Control in assay [4] is recorded as 68%; in the assay on MT4 [5] it was 100%; with L cells [6] it was 70%. For the same compound, the IC50 with MT4 [3] is 97 µM.

In the case of `OCC1CCC(n2cnc3c(OCC(F)(F)F)ncnc32)O1` (stereo not given), the Control in assay [4] is given as 82%; in the assay on MT4 [5], 100%; with L cells [6], 82%. In the assay on MT4 [3], this compound showed an IC50 of over 100 µM.

Consider `CCC(C)Oc1ncnc2c1ncn2[C@H]1CC[C@@H](CO)O1` (stereo not given in full), for which the Control in [4] is on record as 77%; in the assay on MT4 [5], 100%; with L cells [6] it was 77%. The compound further gave an IC50 in the assay with MT4 [3] of over 100 µM.

Consider `CCCOc1ncnc2c1ncn2C1CCC(CO)O1` (stereo not given), for which the Control was 87% in assay [4], 100% with MT4 [5] and 87% in the assay on L cells [6]. The half-inhibitory concentration (IC50) in the assay on MT4 [3] was over 100 µM.

`OCC1CCC(n2cnc3c(OCCF)ncnc32)O1` (stereo not given): the values for the Control (in assay [4]; in the assay on MT4 [5]; in the assay on L cells [6]) were 76%, 100% and 100%, respectively. In the assay on MT4 [3], the half-maximal inhibitory concentration (IC50) was over 100 µM.

For `CCCCOc1ncnc2c1ncn2C1CCC(CO)O1` (stereo not given), the Control in assay [4] is 85%; with MT4 [5] it was 100%; in the assay with L cells [6], 68%. Besides, the IC50 in the assay on MT4 [7] was over 200 µM; in the assay with MT4 [8] (mt4) it was 26 µM and 70 µM; in the assay on MT4 [3], 70 µM; with MT4 [9], 38 µM.

In the case of `CCCCCCCCCCOc1ncnc2c1ncn2C1CCC(CO)O1` (stereo not given), the Control was under 1% in assay [1], 6% with L cells [2] and 20% in the assay on MT4 [10]. The compound further had an IC50 with MT4 [3] of over 5 µM.

Consider `CC(C)COc1ncnc2c1ncn2C1CCC(CO)O1` (stereo not given), for which the Control is reported as 98% in assay [4], 100% in the assay with MT4 [5] and 98% with L cells [6]. In addition, in the assay on MT4 [3], half-maximal inhibition (IC50) was put at 52 µM.

Take `CCCC(C)Oc1ncnc2c1ncn2C1CCC(CO)O1` (stereo not given): the Control in [4] was 81%; with MT4 [5] it was 100%; in the assay with L cells [6] it was 67%. In the assay with MT4 [3], the concentration for half-maximal inhibition (IC50) was determined as 80 µM.

For `CCCCCCCCOc1ncnc2c1ncn2C1CCC(CO)O1` (stereo not given), the Control was 29% in [1] and 28% with L cells [2]. In addition, the IC50 in the assay with MT4 [3] was over 32 µM.

On to `CCC(CC)Oc1ncnc2c1ncn2C1CCC(CO)O1` (stereo not given), for which the values for the Control (in assay [4]; in the assay on MT4 [5]; with L cells [6]) were 60%, 100% and 68%, respectively. For the same compound, the IC50 with MT4 [3] was over 100 µM.

For `CC[C@H](C)Oc1ncnc2c1ncn2[C@H]1CC[C@@H](CO)O1`, the Control in assay [4] is recorded as 81%; in the assay with MT4 [5], 100%; in the assay on L cells [6], 85%. The same compound yielded an IC50 in the assay on MT4 [3] of 80 µM.

On to `O=c1[nH]cnc2c1ncn2[C@H]1CC[C@@H](CO)O1` [DIDANOSINE], for which the results for the Control (in assay [4]; in the assay on MT4 [5]; in the assay on L cells [6]) were 97%, 100% and 100%, respectively. The half-maximal inhibitory concentration (IC50) with MT4 [3] came to 23 µM; in the assay on MT4 [11], 28 µM; in the assay with MT4 [12] it was 39 µM; with MT4 [13], 30 µM; in the assay on MT4 [14], 31 µM; in the assay on MT4 [9], 30 µM.

As for `COc1ncnc2c1ncn2C1CCC(CO)O1` (stereo not given), the results for the Control (in assay [4]; in the assay on MT4 [5]; with L cells [6]) were 97%, 100% and 96%, respectively. The IC50 in the assay on MT4 [3] was over 100 µM.

As to `CCOc1ncnc2c1ncn2C1CCC(CO)O1` (stereo not given), the Control is given as 82% in [4], 100% with MT4 [5] and 90% in the assay with L cells [6]. For the same compound, the IC50 in the assay on MT4 [3] is over 100 µM.

Take `CC[C@@H](C)Oc1ncnc2c1ncn2[C@H]1CC[C@@H](CO)O1`: the Control is listed as 81% in assay [4], 100% in the assay with MT4 [5] and 81% in the assay with L cells [6]. Also, the IC50 in the assay on MT4 [3] is over 100 µM.

Consider `CCCCCCCCCOc1ncnc2c1ncn2C1CCC(CO)O1` (stereo not given), for which the Control in [1] is 27%; in the assay with L cells [2], 23%. In addition, in the assay with MT4 [3], the IC50 was over 5 µM.

`CCCCCOc1ncnc2c1ncn2C1CCC(CO)O1` (stereo not given): the Control in assay [4] was 60%; in the assay with MT4 [5], 100%; in the assay with L cells [6], 48%. In addition, half-maximal inhibition in the assay with MT4 [3] (IC50) required 50 µM.

Turning to `CCCCCCOc1ncnc2c1ncn2C1CCC(CO)O1` (stereo not given), the Control is on record as 54% in assay [4], 100% with MT4 [5] and 42% in the assay on L cells [6]. Further, the 50% inhibitory concentration (IC50) is over 200 µM in the assay on MT4 [7]; 25 µM and 60 µM with MT4 [8]; 18 µM in the assay with MT4 [3]; 24 µM in the assay with MT4 [9].

For `CC(C)Oc1ncnc2c1ncn2C1CCC(CO)O1` (stereo not given), the values for the Control (in [4]; in the assay with MT4 [5]; with L cells [6]) were 74%, 100% and 72%, respectively. This compound had an IC50 in the assay with MT4 [3] of 100 µM.

Take `C/C=C/COc1ncnc2c1ncn2C1CCC(CO)O1` (stereo not given): the results for the Control (in assay [4]; in the assay on MT4 [5]; in the assay on L cells [6]) were 35%, 100% and 58%, respectively. In addition, the IC50 with MT4 [7] was over 200 µM; with MT4 [8] (Homo sapiens, MT4), 50 µM; with MT4 [8] (mt4), 80 µM; in the assay on MT4 [3], 59 µM; in the assay with MT4 [9] it was 70 µM.

Broadly, the IC50 is the point on the concentration scale where inhibition reaches its midpoint. Higher therefore signals a need for much substance.
